Screening results: PubChem, several laboratories
A selection: hits, their analogues and other compounds. The true share with any hit is near 3.7%.
SR-BI uptake up: SR-BI HDL lipid transfer activation | CHO ldlA[mSR-BI] cells, DiI-HDL uptake fluorescence, 3 h; 100 = double the neutral-control signal | activation, % at 12.5 µM | 0.096% of 320,000 active | AID 504775;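 active = mean replicate activation of at least 60% and every replicate at or above 60%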;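 note: 0% = median plate neutral-control signal and 100% = twice that signal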
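Material – SR-BI-overexpressing, LDLR-lacking CHO cells · Medium – BSA-supplemented, HEPES-buffered Ham's F12, pH 7.4 · Doses – single concentration · Times – compound with DiI-HDL co-incubation, 3 h at 37 °C · Measured by – bottom-read fluorescence, 550/595 nm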
AHR activator: activates the human aryl hydrocarbon receptor; P35869; AHR-responsive luciferase reporter cells, luminescence; activation, % at 5 µM; 2.5% of 320,000 active; in the data active = activation above about 47%;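 note: 0% = vehicle wells and 100% = reference agonist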
Target sequence (P35869 whole entry, looked up): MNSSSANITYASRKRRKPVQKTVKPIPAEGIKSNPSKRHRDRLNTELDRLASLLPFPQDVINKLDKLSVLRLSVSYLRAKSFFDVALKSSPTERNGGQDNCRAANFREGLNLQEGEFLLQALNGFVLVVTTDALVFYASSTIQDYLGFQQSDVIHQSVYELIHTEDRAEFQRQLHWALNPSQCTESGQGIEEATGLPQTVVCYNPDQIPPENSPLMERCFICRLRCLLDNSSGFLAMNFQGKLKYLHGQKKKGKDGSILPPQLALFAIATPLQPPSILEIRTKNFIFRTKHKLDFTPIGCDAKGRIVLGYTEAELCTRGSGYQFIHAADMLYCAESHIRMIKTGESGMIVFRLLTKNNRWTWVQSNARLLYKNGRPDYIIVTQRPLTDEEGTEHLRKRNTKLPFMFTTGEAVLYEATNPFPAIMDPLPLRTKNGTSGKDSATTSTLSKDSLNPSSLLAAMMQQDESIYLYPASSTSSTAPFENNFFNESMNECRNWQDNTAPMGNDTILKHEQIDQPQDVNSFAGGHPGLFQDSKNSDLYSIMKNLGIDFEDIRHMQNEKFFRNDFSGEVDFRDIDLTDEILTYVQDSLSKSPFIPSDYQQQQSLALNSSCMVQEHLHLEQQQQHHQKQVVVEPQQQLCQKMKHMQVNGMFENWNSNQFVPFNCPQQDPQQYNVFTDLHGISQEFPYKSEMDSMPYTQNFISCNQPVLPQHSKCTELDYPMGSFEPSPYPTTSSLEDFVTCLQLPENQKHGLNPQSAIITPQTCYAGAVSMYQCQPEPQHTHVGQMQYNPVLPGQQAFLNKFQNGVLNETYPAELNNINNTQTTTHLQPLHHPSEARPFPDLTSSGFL
SR-BI DiI inh: blocks mouse SR-BI lipid uptake from DiI-HDL. Q61009. AID 488896. 0.96% of 320,000 active. ldlA[mSR-BI] CHO cells, DiI-HDL uptake fluorescence, 3 h. inhibition, % at 12.5 µM;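 active = mean replicate inhibition of at least 70% and a set share of replicates each scoring 70 or more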;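 note: 0% = median of neutral control wells and 100% = median of positive control wells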
GASC-1 inh: blocks human GASC-1 demethylase activity. inhibition, % at 2.35 µM. GST-JMJD2C(1-420) H3K9me3 demethylation, DELFIA europium. Q9H3R0. 0.069% of 330,000 active;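 active = more than half of a compound's replicate wells show inhibition beyond 50%, single wells judged on their own value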;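 note: signal counts dimethyl H3K9 product captured on neutravidin plate; 0% = median of DMSO wells and 100% = 0.3 times that DMSO median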
FXN GAA850 act: frataxin GAA850 promoter activation; HEK293 lucGAA850 FXN promoter luciferase reporter, 24 h; percent of 10 µM SAHA response; activation, % at 6 µM; 0.56% of 360,000 active; AID 540364;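 active = activation above the average of all compounds screened plus 3 SD, cutoff fixed separately per campaign, cut at about 7.5% in these data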;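 note: 0% = DMSO wells and 100% = 10 µM SAHA wells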
GAA30 counter: activates GAA30 frataxin promoter, counter-screen for GAA850 activators; shares compounds with FXN GAA850 act; HEK293 lucGAA30 FXN promoter luciferase, 24 h; DMSO = 0%, 5 µM ipriflavone = 100%; activation, % at 6 µM; 66% of 1,900 active; AID 588350;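 active = mean activation above the mean of solvent-only control wells plus 3 SD, cut at about 22% in these data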;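 note: counterscreen of GAA850 promoter hits where activity marks nonselective or luminescence artifacts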
FXN GAA850 conf: confirmation of GAA850 frataxin (FXN) promoter activators; AID 588351; activation, % at 6 µM; HEK293 lucGAA850 FXN promoter luciferase reporter, 24 h; 100% = activation by SAHA; shares compounds with FXN GAA850 act; 86% of 1,900 active;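 active = mean activation above a set limit taken from the primary screen, cut at about 8% in these data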;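 note: 0% = DMSO wells and 100% = 10 µM SAHA wells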
The depositor's hits bear a star; · = no result given.

SMILES | SR-BI uptake up | AHR activator | SR-BI DiI inh | GASC-1 inh | FXN GAA850 act | GAA30 counter | FXN GAA850 conf
COc1cc(NC(=S)NC(=O)c2cc(C)cc(C)c2)ccc1NC(=O)c1cccs1 | -57.4 | 2.0 | 57.4 | -5.1 | -0.2 | · | ·
O=C(COC(=O)/C=C/c1ccco1)NCc1ccc2c(c1)OCO2 | 16.7 | -0.6 | -16.7 | 1.5 | 0.0 | · | ·
COc1ccc(CN2CCNC(=O)C2CC(=O)N2CCCO2)c(OC)c1 (stereo not given) | 20.2 | 1.3 | -20.2 | 13.0 | 0.1 | · | ·
Cc1ccc(N(C(=O)c2nsc(Cl)c2Cl)C(C(=O)NC2CCCC2)c2ccc(O)cc2)cc1C (stereo not given) | -10.7 | 2.4 | 10.7 | -1.2 | 9.5* | 33.6* | 14.0*
CCn1c(COc2ccc3c(c2)OCO3)nnc1SCC(=O)c1ccc(Cl)cc1 | -23.4 | 2.1 | 23.4 | 4.6 | 1.6 | · | ·
O=C1NCC(Nc2ccc(Cl)cc2)C(=O)N1 (stereo not given) | 11.7 | · | -11.7 | · | 1.4 | · | ·
O=C(Nc1ccc(Nc2ccccc2)cc1)c1ccc(Cl)cc1 | -48.8 | -7.8 | 48.8 | 9.5 | 0.6 | · | ·
COc1ccc2c(c1OC)C(=O)N(c1cccc(C(F)(F)F)c1)C2 | -13.0 | -6.9 | 13.0 | 0.5 | 18.1* | 99.2* | 38.4*
Cc1ccc(OCC(=O)NC(=S)Nc2cccc(C)n2)cc1 | 37.5 | 2.6 | -37.5 | -4.6 | 1.0 | · | ·
O=[N+]([O-])c1cccc(-c2nnc(-c3ccccc3)o2)c1 | -11.0 | 32.6 | 11.0 | 5.6 | 4.3 | · | ·
O=c1cc(-c2ccccc2)[nH]c2ccccc12 | 2.0 | 2.8 | -2.0 | -9.1 | 4.5 | · | ·
O=C(NCCOc1ccccc1)c1ccccc1SCC(=O)N1CCCC1 | -12.6 | 15.5 | 12.6 | -11.9 | 0.9 | · | ·
CCn1nc(NC(=O)CC(C)C)c2cc3ccc(C)cc3nc21 | -13.4 | 41.0 | 13.4 | 11.4 | -0.6 | · | ·
O=C(O)c1cnn(-c2nc(-c3ccc(Cl)c(Cl)c3)cs2)c1C(F)(F)F | 13.0 | 2.7 | -13.0 | 3.1 | 8.1* | 59.6* | 31.8*
Cc1cc(C)cc(-n2c(SCC(=O)NCc3ccc4c(c3)OCO4)nc3ccccc3c2=O)c1 | 8.8 | 2.6 | -8.8 | 2.2 | 8.6* | 17.8 | 7.0
Nc1cc2c(cc1Cl)-c1ccc([N+](=O)[O-])cc1C2=NO | -24.1 | · | 24.1 | · | 9.5* | 74.8* | 39.5*
COCCN1CCN(c2c(C)c(C)nc3cc(-c4cccc(OC)c4)nn23)CC1 | -30.2 | 1.1 | 30.2 | 11.1 | 10.0* | 72.0* | 20.3*
CC(Oc1ccc(C(C)(C)C)cc1)C(=O)NCC(c1ccco1)N1CCCC1 (stereo not given) | 10.0 | 1.5 | -10.0 | 0.4 | 8.4* | 16.2 | 9.6*
CC(C)Nc1ncnc2c1cnn2-c1ccccc1 | 22.9 | -1.2 | -22.9 | -4.0 | 2.7 | · | ·
COc1ccccc1NC(=O)c1ccc(NS(=O)(=O)c2cccc3cccnc23)cc1 | -20.7 | 14.8 | 20.7 | -10.5 | 8.6* | 15.6 | 9.8*
COc1ccc(NC(=O)c2ccc([N+](=O)[O-])cc2[N+](=O)[O-])c(OC)c1 | -15.5 | 30.8 | 15.5 | -1.2 | 0.0 | · | ·
COC(=O)CCSCC(=O)Nc1ccc(C)c(S(=O)(=O)N2CCCCC2)c1 | -5.3 | 0.2 | 5.3 | -8.0 | -2.0 | · | ·
N#Cc1ccc(/C=C(\C(=O)C(=O)O)c2ccc3ccccc3n2)cc1 | · | 20.4 | · | 4.9 | 8.3* | 131.8* | 43.0*
Cc1ccc(CNc2nc3cc(-c4ccccc4)sc3c(=O)n2C)c(C)c1 | · | · | · | · | 0.9 | · | ·
COc1cccc(Nc2nc(-c3sc(C)nc3C)cs2)c1 | -65.0 | 22.5 | 65.0 | 17.6 | 5.8 | · | ·
SMILES | SR-BI uptake up | AHR activator | SR-BI DiI inh | GASC-1 inh | FXN GAA850 act | GAA30 counter | FXN GAA850 conf
Nn1cnc2c(ncn2C2OC(CO)C(O)C2O)c1=O (stereo not given) | · | · | · | · | 13.2* | 13.9 | 5.5
COc1ccccc1NC(=O)c1cc(OC)c(OC)cc1[N+](=O)[O-] | -6.5 | 8.4 | 6.5 | -0.2 | 0.1 | · | ·
O=C(CC12CC3CC(CC(C3)C1)C2)NC1CC1 | 17.0 | -1.2 | -17.0 | -4.4 | 3.5 | · | ·
CCN1C(=O)[C@H]2[C@@H](c3ccc(C)cc3)N3C(=O)N(c4cccc(Cl)c4)C(=O)[C@@]3(CC(C)C)[C@H]2C1=O | 0.5 | 6.0 | -0.5 | 2.5 | 16.9* | 26.3* | 12.1*
CCCCOC(=O)Nc1nnc(CC)s1 | 23.8 | 4.2 | -23.8 | 4.9 | 7.7* | 51.0* | 27.4*
N#C/C(=C/c1ccc(O)c(O)c1)c1nc2ccccc2[nH]1 | -7.7 | 31.0 | 7.7 | 2.2 | 9.2* | 101.9* | 38.6*
Cc1cc(C)cc(N=Cc2ccc([N+](=O)[O-])s2)c1 | 11.7 | 2.8 | -11.7 | 6.3 | 16.3* | 1.4 | 5.8
CCOC(=O)c1cnn2c(C)cc(-c3ccc(F)cc3)nc12 | -22.9 | 0.8 | 22.9 | 1.9 | 8.3* | 112.3* | 36.6*
O=C(Oc1ccccc1/C=C\C(=O)c1cc2ccccc2o1)c1cccc(F)c1 | -31.9 | 70.0* | 31.9 | 0.1 | 8.9* | 40.3* | 20.0*
CC(C)C[C@@]12C(=O)N(c3cccc(F)c3)C(=O)N1[C@H](c1ccc(Br)cc1)[C@@H]1C(=O)N(C(C)(C)C)C(=O)[C@@H]12 | 22.9 | 4.5 | -22.9 | -0.4 | 16.6* | 29.5* | 17.8*
Clc1ccc(-c2nnc(Sc3nc4ccccc4o3)c3ccccc23)cc1 | -42.7 | -0.7 | 42.7 | -14.5 | -1.1 | · | ·
CC(C)C[C@@]12C(=O)N(c3ccc(Br)cc3)C(=O)N1[C@H](c1ccc(Br)cc1)[C@@H]1C(=O)N(C(C)(C)C)C(=O)[C@@H]12 | 10.7 | 4.2 | -10.7 | 12.0 | 16.8* | 18.3 | 18.0*
O=C(Oc1ccccc1/C=C\C(=O)c1cc2ccccc2o1)c1ccccc1 | 2.3 | 67.8* | -2.3 | 4.2 | 8.7* | 110.8* | 42.7*
Cn1c(C(O)c2ccccc2F)nc(Cl)c1Cl (stereo not given) | -1.0 | -2.5 | 1.0 | 7.3 | -3.7 | · | ·
